RGS7-Gao: human RGS7-Galphao interaction regulation | P09471 | Multiplexed bead flow cytometry, RGS7-Galphao binding; actives lie on both sides | binding response (% of control), % at 10 µM | 220,000 compounds, 0.35% hits | AID 1439; in the data active = binding response below about 49% or above about 150%; inconclusive = no clear call, values can overlap the other calls; inactive = in between;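 note: fluorescent Galphao held in activated GDP-AlF4 state binding bead-coupled RGS7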
Target sequence (P09471 whole entry, looked up): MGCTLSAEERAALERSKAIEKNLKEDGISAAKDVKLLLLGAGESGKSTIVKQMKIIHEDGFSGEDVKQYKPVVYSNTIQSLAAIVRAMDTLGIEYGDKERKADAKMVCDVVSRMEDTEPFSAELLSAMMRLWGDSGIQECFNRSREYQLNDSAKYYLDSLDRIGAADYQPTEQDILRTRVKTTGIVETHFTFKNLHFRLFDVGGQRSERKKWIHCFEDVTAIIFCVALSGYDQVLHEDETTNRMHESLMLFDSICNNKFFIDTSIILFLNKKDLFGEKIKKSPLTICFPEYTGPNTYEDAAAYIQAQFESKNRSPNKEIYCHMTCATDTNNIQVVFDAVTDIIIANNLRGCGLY
RGS8-Gao reg: modulates binding of RGS8 to human Galphao. P09471. multiplexed bead flow cytometry; actives lie on both sides. response (percent of control binding), % at 10 µM. 220,000 compounds, 0.34% hits. AID 1423; in the data active = response below about 60% or above about 140%; inactive = in between;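 note: Galphao activated as the GDP aluminium fluoride complex binding bead-coupled RGS8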
RGS16-Gao HTS: regulators of human RGS16-Galphao interaction; O15492+P09471; bead-based flow cytometry RGS16-Galphao binding, fluorescence; actives lie on both sides; binding response (% of control), % at 10 µM; 220,000 compounds, 0.38% hits; AID 1441; call rule not given here;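 note: Galphao activated by GDP with aluminum fluoride before binding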
Target sequence (O15492 whole entry, looked up): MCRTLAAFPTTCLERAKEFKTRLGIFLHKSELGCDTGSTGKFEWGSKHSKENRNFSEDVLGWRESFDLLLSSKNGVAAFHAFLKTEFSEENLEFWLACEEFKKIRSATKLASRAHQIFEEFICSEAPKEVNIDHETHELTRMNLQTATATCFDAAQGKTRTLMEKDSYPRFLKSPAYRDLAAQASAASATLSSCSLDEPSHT
Target sequence (P09471 whole entry, looked up): as the sequence (P09471 whole entry, looked up) above
Biofilm kill mix: mixtures killing C. albicans biofilm; inhibition, % at 7.6 µM; 120,000 compounds, 0.02% hits; AID 1242; C. albicans biofilm persisters + clotrimazole, fluorescence viability; primary screen in compound mixtures of four per well;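 note: compounds exposed to preformed 24 h biofilms for 48 h; 0% = untreated biofilm control and 100% = clotrimazole plus chlorhexidine kill blank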
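Assay system: C. albicans biofilms / Medium: RPMI/MOPS medium, pH 7.0 / Schedule: biofilm formation 24 h, compound exposure 48 h, 37 °C / Measured by: Alamar Blue fluorescence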
RGS4-Gao reg: human RGS4-Galphao interaction regulation; P09471; Multiplexed bead flow cytometry, RGS4-Galphao binding; actives lie on both sides; binding response (% of control), % at 10 µM; 220,000 compounds, 0.33% hits; AID 1415; in the data active = binding response below about 49% or above about 150%; inactive = in between;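 note: fluorescent Galphao activated with aluminum fluoride binding bead-coupled RGS4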
* hit, by the source's call; i = inactive; ? = inconclusive; . = not tested or not shown; + = active, no number; [ ] = dose if it differs, or a comment. This is a sample that favours compounds with a hit; in the whole collection about 0.74% have one here.

SMILES	RGS7-Gao	RGS8-Gao reg	RGS16-Gao HTS	Biofilm kill mix	RGS4-Gao reg
O=C(COc1ccc(Cl)cc1Br)NC(=O)NCc1ccccc1	98	98	104	11	100
COc1cc(OC)c(-c2nc3c[n+](CC(=O)c4ccccc4)ccc3n2C)cc1OC	101	98	87	.	102
CCCCNC(=O)COC(=O)c1ccccc1F	?	96	93	14	96
Cc1ccc(C(C(=O)NC2CCCC2)N(C(=O)Cc2cccs2)c2cccc(C)c2C)o1 (stereo not drawn)	97	101	106	.	104
C/C(=N\NC(=O)Cc1cccn1C)c1cccc2ccccc12	76	77	76	.	91
Cc1sc2ncnc(SCC(=O)NC(=O)c3cccn3C)c2c1C	?	98	100	11	103
Cc1cc(=O)[nH]c(SCC(=O)Nc2cccc3ccccc23)c1C#N	184*[activator]	115	219*[activator]	.	224*[activator]
Cc1ccc(Nc2nc(N)nc(CN3CCN(Cc4ccc5c(c4)OCO5)CC3)n2)cc1C	97	102	105	33*	97
CCN(CC)c1ccc2cc(-c3nc(-c4ccc(OC)cc4)cs3)c(=O)oc2c1	+[activator]	177*[activator]	923*[activator]	17	808*[activator]
O=S(=O)(c1ccc(F)c(F)c1F)N1CCN(C(=S)Nc2ccccc2)CC1	104	104	110	18	105
Cc1ccccc1C(=O)c1cccn1CC(=O)NCCCN1CCc2ccccc2C1	?	101	100	27	103
COc1ccccc1-n1c(SCC(N)=O)nnc1-c1ccc(S(=O)(=O)N2CCCCC2)cc1	98	100	97	.	97
COc1ccc(/C=C(/C(=O)c2ccc(Cl)cc2Cl)n2cncn2)cc1	104	101	101	.	100
CCCCCC(=O)N1CCCCC1	?	110	111	3	111
Cc1ccc2c(c1)C(=O)CCCCC(=O)N2	?	99	104	11	98
O=S1(=O)N=C(N=Nc2c(O)[nH]c3ccccc23)c2ccccc21	12*	17*	4.8*	13	12*
Cc1nn(CCO)c(N)c1C1(O)C(=O)Nc2c(Cl)cc(Cl)cc21 (stereo not drawn)	99	100	102	-10	100
C/C(=N\NC(=S)NC1CCCCC1)c1cccc(C(F)(F)F)c1	?	112	112	15	106
CCN(Cc1ccncc1)Cc1cn[nH]c1-c1ccc(OC)cc1F	96	102	102	20	100
COc1ccc(NC(=O)CN2CCN(CC(=O)Nc3ccc4c(c3)OCO4)CC2)cc1	96	98	99	.	94
Oc1c(Cl)cc(Cl)c2cccnc12	99	98	95	43*	97
CC(C)CCNC(=O)CN(C(=O)Cn1nnc(-c2ccccc2F)n1)c1cccc2c1CCCC2	12*	12*	0.7*	.	20*
c1ccc(CCN(Cc2ccccc2)Cc2nc(C3CC3)no2)cc1	105	105	110	-8	102
CN(C)c1ccc(C2NCCS2)cc1 (stereo not drawn)	27*	47*	21*	.	15*
COC(=O)c1sc(-c2ccc(Cl)cc2)cc1N	?	101	100	27	104
SMILES	RGS7-Gao	RGS8-Gao reg	RGS16-Gao HTS	Biofilm kill mix	RGS4-Gao reg
O=C(CN(C(=O)Cn1nnc(-c2ccccc2F)n1)c1cccc2c1CCCC2)NCc1ccccc1	103	107	114	.	102
N#CNc1nc(O)cc(=O)[nH]1	?	99	95	16	100
COC(=O)c1cnn(-c2ccccc2)c1/C=N/NC(=S)Nc1ccc(Cl)cc1	?	96	96	5	95
CCC(NC(=O)Nc1cc(C)on1)(C(F)(F)F)C(F)(F)F	?	96	96	19	99
N#Cc1cccnc1N1CCC(C(N)=O)CC1	?	101	105	15	102
CCOC(=O)/C=C(\C)Nc1cc(C)nn1-c1ccccc1	11*	8.3*	-13	.	23*
Cc1ccc(-c2nn(CC(=O)NCc3cc(-c4nn(C)c(=O)c5ccccc45)ccc3C)c(=O)c3ccccc23)cc1	+[activator]	209*[activator]	i	.	+[activator]
O=C(CSc1ccc(F)cc1)Nc1ccc(C2SCCS2)cc1	?	95	86	9	91
COC1CCN(C(=O)CC2C(=O)NCCN2CC2CCCCC2)CC1 (stereo not drawn)	98	100	97	9	98
Cc1cc(C)c(C)c(S(=O)(=O)N[C@@H](C)C(=O)OCC(N)=O)c1C	97	103	101	13	100
O=C(NCCCN1CCOCC1)C(=O)NCc1ccc(Cl)cc1	103	99	99	17	100
S=C(NCc1ccc2[nH]c3c(c2c1)CCCC3)Nc1ccccc1	50	70	55	13	49*
CC1CN(C(=O)/C=C/c2ccc([N+](=O)[O-])s2)CC(C)O1 (stereo not drawn)	103	106	111	18	106
C=CCNC(=O)/C(=C\C=C\c1ccccc1)NC(=O)c1ccc(OCCCC)cc1	13*	12*	1.7*	.	20*
CCCn1c(CN2CCN(C)CC2)nc2ccccc21	16*	13*	14*	.	23*
CCOC(=O)C1CCN(S(=O)(=O)Cc2ccccc2)CC1	101	102	104	.	101
O=C(O)c1cc2nc3c(c(C(F)(F)F)n2n1)CCc1ccccc1-3	1.4*	19*	-6.0*	.	-12*
O=C(NCc1ccco1)c1cc([N+](=O)[O-])ccc1N1CCOCC1	101	101	104	13	100
COc1ccccc1NC(=O)CCN1CCCCCC1	0.6*	4.6*	-2.5*	.	3.0*
CCn1c(COc2ccc(=O)n(-c3ccccc3)n2)nnc1SCc1cccc(OC)c1	-3.1*	13*	-13*	.	-20*
COc1ccccc1C1CCCN1Cc1nc(-c2ccc(C)s2)oc1C (stereo not drawn)	108	105	110	2	106
O=C1S/C(=C\c2ccc(N3CCOCC3)o2)C(=O)N1Cc1ccc(F)cc1	153*[activator]	124	386	.	165*[activator]
Cc1ccc(C2(CCNC(C)c3cccs3)CCOC(C(C)C)C2)cc1 (stereo not drawn)	?	101	100	41*	98
Cc1cc(C)c2c(N)c(C(=O)NCC3CCCCC3)sc2n1	103	100	104	.	98
O=C1c2ccc(-c3ccc4c(c3)C(=O)N(CCO)C4=O)cc2C(=O)N1CCO	?	105	111	18	107
CC(=O)c1ccc(NS(=O)(=O)c2c(C)cc(C)cc2C)cc1	93	104	116	16	95
CN(C)Cc1nnnn1-c1ccccc1	?	93	87	14	87
